Published values pooled from the literature.
Compare with care: the assays were run in different laboratories.
HSD11B2: 11-beta-hydroxysteroid dehydrogenase type 2 (HSD11B2, Homo sapiens, UniProt P80365)
FGFR3: Fibroblast growth factor receptor 3 (FGFR3, Homo sapiens, UniProt P22607)
CDK4: Cyclin-dependent kinase 4 (CDK4, Homo sapiens, UniProt P11802)

CCCCCCC(C)(C)c1cc(O)c2c(c1)OC(C)(C)C1CCC(=O)CC21 (stereo not shown) — inhibition (HSD11B2; enzyme activity, inhibitor; 20 µM, lysate): < 40%
CN1CC[C@@]2(C)c3cc(OC(=O)Nc4ccccc4)ccc3N(C)[C@@H]12 — inhibition (Muscarinic acetylcholine receptor M2 (CHRM2, Homo sapiens, UniProt P08172); ligand displacement, radioligand; 10 µM): 7.6%
C#Cc1n[nH]c2c(-c3cn([C@@H](C)c4ccccn4)c(=O)[nH]c3=O)cc(F)cc12 — inhibition (FGFR3; enzyme activity, inhibitor; 0.1 µM): 2.9%
Cc1nn(C)cc1-c1nc2c(N3CCN(Cc4ccc(Cl)cc4)CC3)c(Cl)cnc2[nH]1 — remaining binding (FGFR3; binding, competition with immobilised ligand; 1 µM): 70%
C[C@]12CC[C@H]3[C@@H](CCC4=CC(=O)CC[C@@H]43)[C@@H]1CC[C@@H]2O — inhibition (HSD11B2; enzyme activity, inhibitor; 20 µM, lysate): < 40%
COc1ncccc1-c1cnn2ccc(N3CCN(C(=O)OC(C)C)CC3)nc12 — remaining binding (Serine/threonine-protein kinase DCLK1 (DCLK1, Homo sapiens, UniProt O15075); binding, competition with immobilised ligand; 1 µM): 99%
CCOC(=O)[C@H]1Cc2c(cc([N+](=O)[O-])cc2[N+](=O)[O-])[C@H](O)[C@]12C(=O)Nc1cc(Br)ccc12 — inhibition (CDK4; cell-free assay, inhibitor, TR-FRET; 1 µM): 32.9%
Nc1ncc(-c2nc(N3CCOCC3)nc(N3CCOCC3)n2)c(C(F)F)n1 — remaining binding (Ribosomal protein S6 kinase alpha-1, N-terminal kinase domain (RPS6KA1, Homo sapiens, UniProt Q15418); binding, competition with immobilised ligand; 10 µM): 75%
CCOC(=O)[C@H]1Cc2c(cc([N+](=O)[O-])cc2[N+](=O)[O-])[C@H](O)[C@]12C(=O)Nc1ccc(Br)cc12 — inhibition (CDK4; cell-free assay, inhibitor, TR-FRET; 1 µM): 34.1%
Clc1cccc(-c2c[nH]c3nccc(N4CCOCC4)c23)c1 — ΔTm (Serine/threonine-protein kinase 3 (STK3, Homo sapiens, UniProt Q13188); thermal stability, DSF; 20 µM): > 8 °C
